The subject of assay [1] is LNCaP. The assay can be described thus: Cytotoxicity against human LNCAP cells assessed as growth inhibition at 2 to 20 uM after 144 hrs by SRB assay. It counts as functional, cell-based. In outline:
(§1)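 LNCaP and AR-overexpressing LNCaP-AR (3–5-fold higher AR) prostate cancer cells were incubated 144 h with scalar concentrations from 0.02 to 20 μM. Sulforhodamine B read-out was used for growth inhibition (IG50) and cytocidal (LC50) values. Results are the average of three independent experiments.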

Assay [2] deals with T1, Androgen receptor (Homo sapiens) (UniProt P10275).
T1 sequence (whole entry): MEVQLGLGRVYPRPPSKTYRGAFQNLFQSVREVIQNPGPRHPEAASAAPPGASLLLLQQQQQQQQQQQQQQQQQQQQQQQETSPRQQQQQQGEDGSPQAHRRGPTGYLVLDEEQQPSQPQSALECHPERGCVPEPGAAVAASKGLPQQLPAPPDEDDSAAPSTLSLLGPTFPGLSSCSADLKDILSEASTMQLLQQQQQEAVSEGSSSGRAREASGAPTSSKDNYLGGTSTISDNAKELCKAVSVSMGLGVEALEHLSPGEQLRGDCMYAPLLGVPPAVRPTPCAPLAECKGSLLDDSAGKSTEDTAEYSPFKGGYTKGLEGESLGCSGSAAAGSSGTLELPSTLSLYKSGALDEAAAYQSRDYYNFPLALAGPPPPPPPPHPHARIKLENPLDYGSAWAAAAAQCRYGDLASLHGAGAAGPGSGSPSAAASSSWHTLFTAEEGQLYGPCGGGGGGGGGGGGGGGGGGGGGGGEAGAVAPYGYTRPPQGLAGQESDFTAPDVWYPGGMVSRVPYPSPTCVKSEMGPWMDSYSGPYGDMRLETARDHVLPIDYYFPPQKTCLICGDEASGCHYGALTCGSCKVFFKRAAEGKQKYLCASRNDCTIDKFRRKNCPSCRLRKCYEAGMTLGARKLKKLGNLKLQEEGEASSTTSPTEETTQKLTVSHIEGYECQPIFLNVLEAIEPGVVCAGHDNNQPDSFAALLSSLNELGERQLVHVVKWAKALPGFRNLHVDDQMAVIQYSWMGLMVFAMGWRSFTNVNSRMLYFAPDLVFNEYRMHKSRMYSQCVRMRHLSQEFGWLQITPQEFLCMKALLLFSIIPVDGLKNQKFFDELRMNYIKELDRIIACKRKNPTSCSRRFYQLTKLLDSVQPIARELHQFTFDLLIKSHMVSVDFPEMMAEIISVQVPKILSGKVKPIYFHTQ
The assay can be described thus: Antagonist activity at human AR expressed in COS7 cells receptor assessed as inhibition of androgen-induced transcriptional activation at 10 nM to 10 uM by ARE-luciferase reporter gene assay. It counts as functional, cell-based. The settings on record: COS-7. In outline:
(§2)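 AR-negative Cos-7 cells plated subconfluent (60–70%) in phenol red-free DMEM with 5% charcoal-stripped serum for 48 h, then cotransfected with 0.3 μg 3416-pTK-TATA-Luc and 1.5 μg pSG5-hAR or empty pSG5. After 24 h, stimulated 24 h with 10 nM R1881 plus compounds. Lysate luciferase as fold induction; hAR checked by Western blot; three experiments.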
For orientation: A reporter such as luciferase makes a cellular process visible.

The target of assay [3] is T1, Androgen receptor (Homo sapiens). The assay can be described thus: Antagonist activity at human AR expressed in COS7 cells receptor assessed as inhibition of R1881-induced transcriptional activation at 10 uM by ARE-luciferase reporter gene assay. It counts as functional, cell-based. The settings on record: COS-7. In outline:
as §2

Another assay relates to LNCaP-AR. The assay can be described thus: Cytotoxicity against human LNCaP-AR cells assessed as growth inhibition at 2 to 20 uM after 144 hrs by SRB assay relative to control. It counts as functional, cell-based. In outline: as §1
A general note: Sulforhodamine B stains cellular protein and so reports cell mass.

Assay [4] relates to LNCaP. The assay can be described thus: Cytocidal activity in against human LNCAP cells after 144 hrs by SRB assay. It counts as functional. The following applies: read-out: LC50 (the source's name). The procedure, abridged: as §1
Assay [5] in a line: Cytocidal activity in human LNCaP-AR cells after 144 hrs by SRB assay. It counts as functional. The following applies: read-out: LC50 (the source's name). The procedure, abridged:
as §1

Assay [6] relates to LNCaP. The assay can be described thus: Induction of apoptosis in human LNCAP cells at 20 uM after 144 hrs by […]. It counts as functional.
The nature of assay [7]: Induction of apoptosis in human LNCaP-AR cells at 20 uM after 144 hrs by propidium iodide staining based flow cytometry analysis. It counts as functional. For orientation: In flow cytometry, cells or beads pass a laser one at a time.
Assay [8] addresses T1, Androgen receptor (Homo sapiens). The assay can be described thus: Agonist activity at AR receptor in human LNCAP cells at 10 nM to 10 uM by ARE-luciferase reporter gene assay. It counts as functional, cell-based. The procedure, abridged:
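Androgen-responsive LNCaP cells plated subconfluent (60–70%) in phenol red-free DMEM with 5% charcoal-stripped serum for 48 h, then transfected with 0.3 μg 3416-pTK-TATA-Luc ARE reporter. After 24 h, cells were exposed for 24 h to compounds (10 nM to 10 μM) without or with 10 nM R1881. Lysate luciferase expressed as fold induction; three independent experiments.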

Assay [9] has the same target. The assay can be described thus: Antagonist activity at AR receptor in human LNCAP cells assessed as inhibition of R1881-induced transcriptional activation at 10 nM to 10 uM by ARE-uciferase reporter gene assay. It counts as functional, cell-based. In outline: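 LNCaP cells at 60–70% confluence, plated in phenol red-free DMEM with 5% charcoal-stripped serum, then transfected after 48 h with 0.3 μg 3416-pTK-TATA-Luc reporter. 24 h later, stimulated for 24 h with 10 nM R1881 with or without test compound (10 nM–10 μM). Luciferase activity in lysates was expressed as fold induction. Three independent experiments were averaged.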

Assay [10] in a line: Growth inhibition in human LNCaP-AR cells after 144 hrs by SRB assay. It counts as functional. In outline:
as §1

These results are taken from ChEMBL document CHEMBL2202970, “Nonsteroidal androgen receptor ligands: versatile syntheses and biological data” (2012).

Calls of active or inactive are those of the source. The rule behind the calls is not given here.

For the molecule `C[C@]1(CS(=O)(=O)c2ccc(F)cc2)NC(=S)N(c2ccc(C#N)c(C(F)(F)F)c2)C1=O`, the “growth inhibition (GI)” value in the assay on LNCaP [1] is “Active”.
For `C[C@@]1(CS(=O)(=O)c2ccc(F)cc2)NC(=O)N(c2ccc(C#N)c(C(F)(F)F)c2)C1=O`, the “growth inhibition (GI)” value in the assay with LNCaP [1] is “Active”.
On to `C[C@](N)(COc1ccc(C#N)cc1)C(=O)Nc1ccc(C#N)c(C(F)(F)F)c1`, for which the outcome in assay [2] was Active. For the same molecule, the inhibition result in [3] was “inactive”.
`C[C@]1(CS(=O)(=O)c2ccc(F)cc2)NC(=O)N(c2ccc(C#N)c(C(F)(F)F)c2)C1=O`: the “growth inhibition (GI)” value in the assay on LNCaP [1] is “Active”.
As to `C[C@](N)(CS(=O)(=O)c1ccc(F)cc1)C(=O)Nc1ccc(C#N)c(C(F)(F)F)c1`, in the assay on LNCaP [1], the “growth inhibition (GI)” value was “Active”.
Regarding `Cc1ccc(S(=O)(=O)N[C@](C)(CS(=O)(=O)c2ccc(F)cc2)C(=O)Nc2ccc(C#N)c(C(F)(F)F)c2)cc1`, the “growth inhibition (GI)” value in the assay with LNCaP [1] and in the assay on LNCaP-AR was “Active” throughout. Also, the CC50 (in the assay on LNCaP [4]; in assay [5]) was 18.3 µM each time. For the same molecule, the Activity was 80.5% with LNCaP [6] and 91.6% in assay [7]. For the same molecule, in assay [8], the outcome was inactive. Also, the inhibition result in [3] and in [9] was “Active” throughout.
Regarding `Cc1ccc(S(=O)(=O)N[C@@](C)(CS(=O)(=O)c2ccc(F)cc2)C(=O)Nc2ccc(C#N)c(C(F)(F)F)c2)cc1`, the “growth inhibition (GI)” value in the assay with LNCaP [1] is “Active”.
In the case of `C[C@@]1(CS(=O)(=O)c2ccc(F)cc2)NC(=S)N(c2ccc(C#N)c(C(F)(F)F)c2)C1=O`, the “growth inhibition (GI)” value in the assay on LNCaP [1] is “Active”.
`C[C@@](N)(CS(=O)(=O)c1ccc(F)cc1)C(=O)Nc1ccc(C#N)c(C(F)(F)F)c1`: in the assay with LNCaP [1], the “growth inhibition (GI)” value was “Active”.
For the molecule `CC(C)(C)S(=O)(=O)N[C@](C)(CS(=O)(=O)c1ccc(F)cc1)C(=O)Nc1ccc(C#N)c(C(F)(F)F)c1`, the “growth inhibition (GI)” value in the assay with LNCaP [1] and in the assay on LNCaP-AR was “Active” throughout.
For the molecule `C[C@](O)(CS(=O)(=O)c1ccc(F)cc1)C(=O)Nc1ccc(C#N)c(C(F)(F)F)c1` [(R)-BICALUTAMIDE], the “growth inhibition (GI)” value in the assay with LNCaP [1] was “Active”. In addition, in the assay with LNCaP-AR, the “growth inhibition (GI)” value is “inactive”. In addition, the CC50 in the assay on LNCaP [4] was less than 1.8 µM. Further, in assay [10], the IG50 is less than 1.8 µM. Also, the Activity (in the assay on LNCaP [6]; in assay [7]) was 2.1% throughout.
With `C[C@@]1(COc2ccc(C#N)cc2)NC(=O)N(c2ccc(C#N)c(C(F)(F)F)c2)C1=O`, the result in [2] and in [8] was inactive.
On to `CC(C)(C)S(=O)(=O)N[C@@](C)(CS(=O)(=O)c1ccc(F)cc1)C(=O)Nc1ccc(C#N)c(C(F)(F)F)c1`, for which the “growth inhibition (GI)” value in the assay on LNCaP [1] was “Active”.
